Data as given in ChEMBL document CHEMBL1142739, “Development of spin-labeled probes for adenosine receptors” (J Med Chem, 2005).

Legend:
Adenosine receptor A1 [1] = target: T1, Adenosine receptor A1 (Rattus norvegicus, UniProt P25099); assay: Inhibition of [3H]CCPA binding to adenosine A1 receptor
T1 sequence (P25099 whole entry): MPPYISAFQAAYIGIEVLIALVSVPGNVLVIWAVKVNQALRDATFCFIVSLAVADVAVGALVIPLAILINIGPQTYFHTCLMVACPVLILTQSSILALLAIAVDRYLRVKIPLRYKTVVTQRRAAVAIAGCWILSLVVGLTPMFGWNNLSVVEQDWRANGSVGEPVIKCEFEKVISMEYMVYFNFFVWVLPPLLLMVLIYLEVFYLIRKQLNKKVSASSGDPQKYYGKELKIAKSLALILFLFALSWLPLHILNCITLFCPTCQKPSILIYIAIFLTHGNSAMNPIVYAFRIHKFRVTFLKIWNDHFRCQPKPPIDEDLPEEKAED
Outline: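 Radioligand competition assay; rat brain cortical membranes as the receptor source.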

Adenosine receptor A3 = target: T2, Adenosine receptor A3 (Homo sapiens, UniProt P0DMS8); assay: Inhibition of [3H]PSB-11 binding to adenosine A3 receptor
T2 sequence (P0DMS8 whole entry): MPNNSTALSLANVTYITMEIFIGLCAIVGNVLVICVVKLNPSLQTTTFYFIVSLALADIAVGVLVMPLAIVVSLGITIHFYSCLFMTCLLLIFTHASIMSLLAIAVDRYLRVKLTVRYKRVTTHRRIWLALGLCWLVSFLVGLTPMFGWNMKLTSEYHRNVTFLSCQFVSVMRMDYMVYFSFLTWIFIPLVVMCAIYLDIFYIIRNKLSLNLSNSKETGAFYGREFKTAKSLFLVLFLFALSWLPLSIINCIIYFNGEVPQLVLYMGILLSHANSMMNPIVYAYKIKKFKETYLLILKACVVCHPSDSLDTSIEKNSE

[2] = target: T3, Adenosine receptor A2b (Homo sapiens) (UniProt P29275); assay: Percent inhibition of [3H]PSB-298 binding to adenosine A2b receptor at 10 uM
T3 sequence (whole entry): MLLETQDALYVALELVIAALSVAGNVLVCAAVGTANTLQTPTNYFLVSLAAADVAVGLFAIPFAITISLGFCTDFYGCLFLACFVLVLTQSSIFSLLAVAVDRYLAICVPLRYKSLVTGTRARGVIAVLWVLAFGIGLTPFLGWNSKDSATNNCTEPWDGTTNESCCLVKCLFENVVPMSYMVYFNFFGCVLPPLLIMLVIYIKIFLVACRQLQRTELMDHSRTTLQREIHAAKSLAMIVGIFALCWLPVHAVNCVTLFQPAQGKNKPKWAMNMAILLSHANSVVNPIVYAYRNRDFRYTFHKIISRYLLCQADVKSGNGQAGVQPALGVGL
Outline: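 Radioligand competition assay; membranes from CHO cells stably expressing the human receptor. Percent inhibition of radioligand binding is reported at the stated test concentration.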

Adenosine receptor A2a [3] = target: T4, Adenosine receptor A2a (Rattus norvegicus, UniProt P30543); assay: Inhibition of [3H]MSX-2 binding to adenosine A2a receptor
T4 sequence (P30543 whole entry): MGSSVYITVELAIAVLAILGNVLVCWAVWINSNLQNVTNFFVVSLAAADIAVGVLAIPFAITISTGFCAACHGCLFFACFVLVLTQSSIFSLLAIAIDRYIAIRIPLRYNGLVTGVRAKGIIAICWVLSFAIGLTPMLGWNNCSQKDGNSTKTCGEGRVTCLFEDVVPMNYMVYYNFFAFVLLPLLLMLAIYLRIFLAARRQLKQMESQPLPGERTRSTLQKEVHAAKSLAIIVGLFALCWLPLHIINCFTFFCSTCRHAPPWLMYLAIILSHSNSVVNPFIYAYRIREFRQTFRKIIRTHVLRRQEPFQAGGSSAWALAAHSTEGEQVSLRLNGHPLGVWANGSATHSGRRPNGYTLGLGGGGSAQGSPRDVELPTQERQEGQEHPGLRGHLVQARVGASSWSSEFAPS

Adenosine receptor A2b [4] = target: T5, Adenosine receptor A2b (Homo sapiens, UniProt P29275); assay: Inhibition of [3H]PSB-298 binding to adenosine A2b receptor
T5 sequence (P29275 whole entry): T3 sequence (whole entry)

Adenosine receptor A2b [5] = target: T5, Adenosine receptor A2b; assay: Inhibition of [3H]ZM-241380 binding to adenosine A2b receptor
Adenosine receptor A1 [6] = target: T1, Adenosine receptor A1; assay: Inhibition of [3H]R-PIA binding to adenosine A1 receptor
Outline: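 Competition binding on rat brain cortical membranes as the A1 source. Where no Ki was reached, percent inhibition of radioligand binding was reported at 1 or 10 µM test compound.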

Adenosine receptor A2a [7] = target: T4, Adenosine receptor A2a; assay: Inhibition of [3H]NECA binding to adenosine A2a receptor
Outline: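 Competition binding on rat brain striatal membranes as the A2A source. Where no Ki was reached, percent inhibition of radioligand binding was reported at 1 or 10 µM test compound.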

[8] = target: T6, Adenosine receptor A3 (Homo sapiens) (UniProt P0DMS8); assay: Percent inhibition of [3H]PSB-11 binding to adenosine A3 receptor at 10 uM
T6 sequence (whole entry): T2 sequence (P0DMS8 whole entry)
Outline: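 Radioligand competition assay; membranes from HEK cells stably expressing the human receptor. Percent inhibition of radioligand binding is reported at the stated test concentration.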

Row | Ki (Adenosine receptor A2b [5]) | Ki (Adenosine receptor A1 [6]) | Ki (Adenosine receptor A2a [7]) | SMILES | Ki (Adenosine receptor A1 [1]) | Ki (Adenosine receptor A3) | inhibition [2] | Ki (Adenosine receptor A2a [3]) | Ki (Adenosine receptor A2b [4]) | inhibition [8]
1 |  |  |  | CCCn1c(=O)c2nc(C3CCCC3)[nH]c2n(CC2=CC(C)(C)N([O])C2(C)C)c1=O | 5.47 nM | 1700 nM | 23% | 8780 nM | > 1000 nM | 
2 | 5.3 nM |  |  | CCCCn1c(=O)[nH]c2[nH]c(-c3ccc(OCC(=O)Nc4ccc(CC(=O)O)cc4)cc3)nc2c1=O | 41 nM | 676 nM |  | 479 nM |  | 
3 |  | 8.7 nM | 511 nM | CCCn1c(=O)c2[nH]c(C3CCCC3)nc2n(Cc2ccccc2)c1=O |  | 54.6 nM |  |  |  | 
4 |  |  |  | CCCn1c(=O)c2nc(C3CC(C)(C)N([O])C(C)(C)C3)[nH]c2n(CCC)c1=O | 160 nM | ~10000 nM |  | 6750 nM | > 10000 nM | 
5 |  |  |  | CCCn1c(=O)c2nc(C3=CC(C)(C)N([O])C3(C)C)[nH]c2n(CCC)c1=O | 8.23 nM | ~10000 nM |  | 3800 nM | 3100 nM | 47%
